Data set [1] concerns the target Heat shock protein HSP90 (Homo sapiens, UniProt P07900+P08238). In words: Binding affinity to recombinant […] biotinylated-HSP90 N-terminal domain (9 to 236 residues) (unknown origin) expressed in Escherichia coli BL21 (DE3) by biolayer interferometry. The gist of the method: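 Biotinylated Hsp90 (100 µg/mL) loaded onto streptavidin sensors prewetted 10 min in PBS with 0.05% BSA and 0.01% Tween 20. Analyte binding measured at 28 °C. Double reference subtraction applied; data fitted to a 1:1 model with K_D = K_off/K_on.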
On the technique in general: Biolayer interferometry detects binding as a change in optical thickness at a sensor tip.

For data set [2], the system named is L02. In words: Cytotoxicity against human L02 cells measured after 72 hrs by CCK8 assay. Format: functional, cell-based. To be noted: L02, 72 h. The gist of the method: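 Cells grown in RPMI 1640 with 10% FBS at 37 °C, 5% CO2; STR-authenticated and mycoplasma-checked. Seeded at 3000-5000 cells/well and left 24 h. Serial compound dilutions added for 72 h, with matched DMSO as control. Viability read by CCK8 kit using the standard protocol. IC50 values derived from at least three parallel experiments.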
Background: Tetrazolium assays rely on reduction of a dye to a coloured formazan, in cell work by metabolically active cells.

Data set [3] in a line: Stability of the compound in mouse plasma assessed as parent compound remaining at 1 uM measured immediately by LC-MS/MS analysis. To be noted: read-out: Stability. It is filed as ADME, cell-free. The gist of the method:
(§1)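 Compound diluted from 10 mM DMSO stock to 1 μM in mouse or human plasma and held at 37 °C in a water bath. Reactions were stopped with acetonitrile at 0, 10, 30, 60 and 90 min. Parent compound was quantified by LC-MS/MS as % remaining.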

A short description of data set [4]: Stability of the compound in human plasma assessed as parent compound remaining at 1 uM measured immediately by LC-MS/MS analysis. It is filed as ADME, cell-free. To be noted: read-out: Stability. The gist of the method: as §1
The nature of data set [5]: Clearance in human liver microsomes at 10 uM preincubated for 5 mins followed by NADPH addition by LC-MS/MS analysis. Format: ADME, Microsome. To be noted: read-out: CLH. The method in brief:
(§2)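 Compound at 10 µM preincubated 5 min at 37 °C with human or mouse liver microsomes (0.5 mg/mL) in 100 mM phosphate, pH 7.4. Reaction started with 1 mM NADPH, stopped with cold acetonitrile, centrifuged and analysed by LC-MS/MS.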

Data set [6] is described as follows: Clearance in mouse liver microsomes at 10 uM preincubated for 5 mins followed by NADPH addition by LC-MS/MS analysis. Format: ADME, Microsome. To be noted: read-out: CLH. The gist of the method:
as §2
(Liver microsomes are vesicles of endoplasmic reticulum, rich in cytochrome P450 enzymes.)

Data set [7] has as its target T1, Glucocorticoid receptor (Homo sapiens, UniProt P04150).
T1 sequence (P04150 whole entry): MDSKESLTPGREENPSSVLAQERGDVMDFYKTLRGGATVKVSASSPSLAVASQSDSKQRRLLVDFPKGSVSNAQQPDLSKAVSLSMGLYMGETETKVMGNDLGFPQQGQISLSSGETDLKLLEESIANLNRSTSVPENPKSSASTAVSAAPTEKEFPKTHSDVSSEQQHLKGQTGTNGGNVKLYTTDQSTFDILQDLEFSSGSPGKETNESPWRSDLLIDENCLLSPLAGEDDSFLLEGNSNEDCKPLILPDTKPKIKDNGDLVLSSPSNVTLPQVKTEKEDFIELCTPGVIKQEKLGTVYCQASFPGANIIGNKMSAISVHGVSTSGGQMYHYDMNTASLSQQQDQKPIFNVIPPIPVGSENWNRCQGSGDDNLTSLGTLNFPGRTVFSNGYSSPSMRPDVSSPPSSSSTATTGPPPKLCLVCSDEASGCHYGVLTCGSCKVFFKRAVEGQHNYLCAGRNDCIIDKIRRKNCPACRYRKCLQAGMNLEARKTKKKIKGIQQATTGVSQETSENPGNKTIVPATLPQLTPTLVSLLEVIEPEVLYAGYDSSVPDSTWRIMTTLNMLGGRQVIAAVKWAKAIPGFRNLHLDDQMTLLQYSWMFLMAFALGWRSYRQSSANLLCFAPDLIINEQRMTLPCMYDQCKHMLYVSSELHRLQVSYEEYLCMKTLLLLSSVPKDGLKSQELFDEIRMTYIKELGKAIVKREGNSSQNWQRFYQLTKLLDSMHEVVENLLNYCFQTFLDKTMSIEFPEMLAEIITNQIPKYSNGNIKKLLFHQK
In words: Effect on glucocorticoid receptor phosphorylation in human HCT116 cells at 10 uM measured up to 48 hrs by Western blot analysis. Format: ADME, cell-based. The method in brief: (§3)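 HCT116 cells treated with 0, 1, 5 or 10 µM for 24 h, or with 10 µM for 0, 4, 12, 24 or 48 h. Lysates separated by SDS-PAGE and blotted. Membranes blocked in 5% milk, primary antibodies overnight at 4 °C, HRP secondaries, chemiluminescent detection.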

Data set [8] is described as follows: Effect on HSP70 in human HCT116 cells up to 10 uM measured after 24 hrs by Western blot analysis. It is filed as cell-based. The gist of the method:
as §3

The subject of data set [9] is HCT-116. In words: Effect on HSP90 expression in human HCT116 cells up to 10 uM measured after 24 hrs by Western blot analysis. Format: cell-based. To be noted: hct-116, 24 h. The gist of the method:
as §3

Data set [10] concerns HCT-116. In words: Effect on HSP90 expression in human HCT116 cells at 10 uM measured up to 48 hrs by Western blot analysis. Format: cell-based. To be noted: hct-116, 48 h. The method in brief: as §3
The nature of data set [11]: Tmax in plasma of human HCT116 cells xenografted BALB/c mouse at 80 mg/kg, po administered as single dose by LC-MS/MS analysis. It is filed as ADME, organism-based. The method in brief:
(§4)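 HCT116-xenografted mice (n = 6 per group) received a single oral 80 mg/kg dose. Blood and tumor were sampled at 0 to 24 h. Plasma was obtained by centrifugation at 3000 rpm for 10 min. Samples were stored at −80 °C and quantified by LC-MS/MS.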

A short description of data set [12]: Cmax in plasma of human HCT116 cells xenografted BALB/c mouse at 80 mg/kg, po administered as single dose by LC-MS/MS analysis. Format: ADME, organism-based. Set-up: dose 80 mg/kg, route oral. The method in brief: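 Tumour-bearing mice (n = 6 per group) given one oral dose of 80 mg/kg. Blood and tumour collected into heparinized tubes at 0, 0.25, 0.5, 1, 2, 4, 8, 12 and 24 h. Plasma obtained by centrifugation at 3000 rpm for 10 min. Samples stored at -80 °C and quantified by LC-MS/MS.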

A short description of data set [13]: Apparent volume of distribution during terminal phase in plasma of human HCT116 cells xenografted BALB/c mouse at 80 mg/kg, po administered as single dose by LC-MS/MS analysis. To be noted: read-out: Vz/F. It is filed as ADME, organism-based. The gist of the method:
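Xenograft mice (n = 6 per group) received a single 80 mg/kg oral dose. Plasma and tumour were sampled over 0–24 h into heparinized tubes and analysed by LC-MS/MS.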

The nature of data set [14]: Tmax in tumor of human HCT116 cells xenografted BALB/c mouse at 80 mg/kg, po administered as single dose by LC-MS/MS analysis. Format: ADME, organism-based, Neoplasm. The method in brief: as §4
A short description of data set [15]: Half life in tumor of human HCT116 cells xenografted BALB/c mouse at 80 mg/kg, po administered as single dose by LC-MS/MS analysis. It is filed as ADME, organism-based, Neoplasm. The gist of the method: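 Single oral dose of 80 mg/kg given to BALB/c nude mice (n = 6 per group) carrying flank HCT116 xenografts. Blood and tumor were collected at 0, 0.25, 0.5, 1, 2, 4, 8, 12 and 24 h. Blood went into heparinized tubes and was spun at 3000 rpm for 10 min to give plasma. Samples were stored at -80 °C, then drug levels in plasma and tumor were measured by LC-MS/MS.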

Data set [16] in a line: MRT in tumor of human HCT116 cells xenografted BALB/c mouse at 80 mg/kg administered as single dose by LC-MS/MS analysis. Format: ADME, organism-based, Neoplasm. The method in brief: as §4

As for `Cc1cc(C)c(S(=O)(=O)N(CC(=O)O)c2ccc(Nc3ccnc(N4CCNCC4)n3)cc2)c(C)c1`, the Kd in data set [1] was found to be 0.5 µM. The molecule also had an IC50 in [2] of more than 50 µM. Also, the remaining at 0 min, 1 µM in data set [3] and in [4] was 100% in each case. The microsomal CLint at 10 µM in data set [5] amounted to 8.97 µL/min/mg; in [6] it was 10.3 µL/min/mg. For the same molecule, the Activity entry in data set [7], in data set [8], in data set [9] and in data set [10] was “Non-Toxic” in each case. For the same molecule, the results for the Tmax in data set [11] and in data set [14] were 0.5 h and 1 h, respectively. In addition, the Cmax in data set [12] came out at 308 µg/mL. Also, in [13], the Vd/F stood at 0.392 L/kg. The molecule further showed a half-life in data set [15] of 4.66 h. In addition, the MRT in data set [16] was determined as 6.02 h.

What is called Kd is the constant that tells how readily two partners part at equilibrium. A word on the IC50: it is the concentration that gives 50% inhibition. The low end stands for greater potency, the high end for weaker potency. Usually Tmax stands for the time from dosing to the highest level. Usually Cmax stands for the maximum level reached in the sampled fluid or tissue. One may read the half-life as the time needed for the level to fall by half in the phase considered. Read a low half-life as fast loss. Broadly, the MRT is the average time that molecules of a dose stay in the body.

These data come from ChEMBL document CHEMBL4376883, “Discovery and Optimization of Small Molecules Targeting the Protein-Protein Interaction of Heat Shock Protein 90 (Hsp90) and Cell Division Cycle 37 as Orally Active Inhibitors for the Treatment of Colorectal Cancer” (J Med Chem, 2020).
